Measured values: ChEMBL document CHEMBL4364253, “Application of Dually Activated Michael Acceptor to the Rational Design of Reversible Covalent Inhibitor for Enterovirus 71 3C Protease” (J Med Chem, 2019)
Calls of active or inactive are those of the source.

How the values were obtained:
Enterovirus A71 [1] = test: Antiviral activity against pseudotyped FY Enterovirus A71 harboring luciferase reporter gene infected in HEK-293T cells in presence of glutathione by Bright-Glo Luciferase Assay; format: functional, organism-based
[2] = molecular target: Chymotrypsinogen A (Bos taurus) (UniProt P00766); test: Inhibition of bovine pancreas alpha-chymotrypsin at 50 uM after 30 mins using N-Succinyl-L-phenylalanine- p-nitroanilide measured for 30 mins
[3] = Reversible inhibition of Enterovirus 71 3C protease assessed as overall inhibition constant using NMA-IEALFQGPPK(DNP)FR as substrate pre-incubated for 30 mins followed by substrate addition and measured over 30 mins by fluorescence method; design: species or system Enterovirus A71
[4] = molecular target: T1, Cathepsin K (Homo sapiens) (UniProt P43235); test: Inhibition of human Cathepsin K at 50 uM using Ac-LR-AFC as substrate preincubated for 10 to 15 mins followed by substrate addition and measured for 30 to 60 mins by fluorescence method relative to control
T1 sequence (whole entry): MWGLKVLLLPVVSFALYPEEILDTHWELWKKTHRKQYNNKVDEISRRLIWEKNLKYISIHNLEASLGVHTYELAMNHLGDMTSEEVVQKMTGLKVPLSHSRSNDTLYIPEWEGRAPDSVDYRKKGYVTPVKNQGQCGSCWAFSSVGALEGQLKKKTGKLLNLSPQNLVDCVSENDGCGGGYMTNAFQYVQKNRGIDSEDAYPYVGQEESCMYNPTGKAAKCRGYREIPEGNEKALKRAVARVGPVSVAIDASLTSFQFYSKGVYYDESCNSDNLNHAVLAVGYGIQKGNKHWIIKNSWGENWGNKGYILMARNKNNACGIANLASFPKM

Enterovirus A71 [5] = test: Antiviral activity against pseudotyped FY Enterovirus A71 harboring luciferase reporter gene infected in HEK-293T cells in presence of lysine by Bright-Glo Luciferase Assay; format: functional, organism-based
Enterovirus A71 [6] = test: Reversible inhibition of Enterovirus 71 3C protease assessed as recovery of enzyme activity at 10 to 20 equivalent using peptide substrate pre-incubated for 1 hr followed by dilution prior to substrate addition using ultra-filtered sample relative to control; design: scale not given: the % may be the effect or the level left
Enterovirus A71 [7] = test: Binding affinity to Enterovirus 71 3C protease assessed as enzyme-compound covalent adduct formation via Cys147 residue after 1 hr by HPLC-ESI/MS analysis
Enterovirus A71 [8] = test: Inhibition of Enterovirus 71 3C protease in presence of ethanolamine
Enterovirus A71 [9] = test: Antiviral activity against pseudotyped FY Enterovirus A71 harboring luciferase reporter gene infected in HEK-293T cells in presence of ethanolamine by Bright-Glo Luciferase Assay; format: functional, organism-based
Enterovirus A71 [10] = test: Reversible inhibition of Enterovirus 71 3C protease assessed as recovery of enzyme activity at 10 to 20 equivalent using peptide substrate pre-incubated for 1 hr followed by dialysis and subsequent substrate addition measured up to 72 hrs relative to control; design: scale not given: the % may be the effect or the level left
[11] = molecular target: T2, Calpain-1 catalytic subunit (Homo sapiens) (UniProt P07384); test: Inhibition of human Calpain1 at 50 uM using Ac-LLY-AFC as substrate preincubated for 5 mins followed by substrate addition and measured after 10 mins by fluorescence method relative to control
T2 sequence (whole entry): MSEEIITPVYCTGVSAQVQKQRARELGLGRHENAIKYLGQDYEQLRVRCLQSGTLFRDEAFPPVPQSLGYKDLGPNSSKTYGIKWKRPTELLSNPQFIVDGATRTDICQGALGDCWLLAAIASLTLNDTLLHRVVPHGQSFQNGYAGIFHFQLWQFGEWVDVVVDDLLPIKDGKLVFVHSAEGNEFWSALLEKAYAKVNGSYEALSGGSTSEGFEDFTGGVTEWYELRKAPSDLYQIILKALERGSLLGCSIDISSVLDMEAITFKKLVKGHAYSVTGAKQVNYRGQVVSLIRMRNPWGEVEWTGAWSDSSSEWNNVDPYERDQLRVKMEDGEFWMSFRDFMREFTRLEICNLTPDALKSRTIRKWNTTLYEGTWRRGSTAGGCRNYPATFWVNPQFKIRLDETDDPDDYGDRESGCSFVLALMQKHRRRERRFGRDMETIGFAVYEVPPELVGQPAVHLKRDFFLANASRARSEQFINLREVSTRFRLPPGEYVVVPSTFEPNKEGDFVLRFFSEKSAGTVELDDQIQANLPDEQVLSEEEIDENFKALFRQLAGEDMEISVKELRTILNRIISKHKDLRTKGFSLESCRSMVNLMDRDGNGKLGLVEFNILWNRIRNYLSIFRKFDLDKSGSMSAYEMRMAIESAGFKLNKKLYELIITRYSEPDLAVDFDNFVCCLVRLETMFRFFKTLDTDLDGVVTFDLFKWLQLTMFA

Enterovirus A71 [12] = test: Inhibition of Enterovirus 71 3C protease in presence of lysine
Enterovirus A71 [13] = test: Inhibition of Enterovirus 71 3C protease in presence of glutathione
Enterovirus A71 [14] = test: Antiviral activity against pseudotyped Enterovirus A71 infected in human muscular rhabdomyosarcoma cells treated prior to viral infection and measured after 24 hrs by luminescence method; format: functional, organism-based; details: Enterovirus A
Enterovirus A71 [15] = test: Binding affinity to Enterovirus 71 3C protease assessed as enzyme-compound covalent adduct formation via Cys147 residue by measuring ratio of peak intensity of covalently modified to unmodified protein at 10 equivalent after 30 mins by HPLC-ESI/MS analysis
Procedure, shortened: (§1)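 Recombinant EV71 3C protease (40 µM) incubated with inhibitor at 30 °C in 50 mM Tris, 150 mM NaCl, 1 mM EDTA-2Na, pH 7.0. Free inhibitor and salts removed by three ultrafiltration washes with water (10 kDa cutoff). Analysis by HPLC-ESI-Orbitrap MS with 0.1% formic acid water/acetonitrile mobile phases. Spectra deconvoluted; modification given as adduct-to-unmodified protein peak intensity ratio (I_add/I_pro).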

Enterovirus A71 [16] = test: Binding affinity to Enterovirus 71 3C protease assessed as enzyme-compound covalent adduct formation via Cys147 residue by measuring ratio of peak intensity of covalently modified to unmodified protein at 20 equivalent after 1 hr by HPLC-ESI/MS analysis; procedure, shortened: as §1
Enterovirus A71 [17] = test: Irreversible covalent inhibition of Enterovirus 71 3C protease at 64 uM using NMA-IEALFQGPPK(DNP)FR as substrate and measured for 1 to 1.5 hrs by fluorescence method
Enterovirus A71 [18] = test: Antiviral activity against Enterovirus A71 EV71/Shenzhen/120F1/09 infected in human muscular rhabdomyosarcoma cells assessed as reduction in virus-induced cell death incubated for 3 days by CCK-8 assay; format: functional, organism-based; details: Enterovirus A, EV71/Shenzhen/120F1/09, 72 h
[19] = Inhibition of Enterovirus 71 E2004104-TW-CDC protease 3C (1549 to 1731 residues) expressed in Escherichia coli BL21(DE3) cells using Dacyl-KRTATVQGPSLDFE-Edans as substrate by fluorescence method; design: species or system Enterovirus A71
Enterovirus A71 [20] = test: Binding affinity to Enterovirus 71 3C protease assessed as enzyme-compound covalent adduct formation via Cys147 residue by measuring ratio of peak intensity of covalently modified to unmodified protein at 10 to 20 equivalent after 1 hr by HPLC-ESI/MS analysis; procedure, shortened: as §1
RD [21] = test: Cytotoxicity against human RD cells at 100 uM after 24 hrs by WST-1 assay relative to control; format: cell-based
RD [22] = test: Cytotoxicity against human RD cells at 33 uM after 24 hrs by WST-1 assay; format: cell-based
Enterovirus A71 [23] = test: Slow-binding inhibition of Enterovirus 71 3C protease up to 3 uM using NMA-IEALFQGPPK(DNP)FR as substrate by fluorescence method
Enterovirus A71 [24] = test: Inhibition of Enterovirus 71 3C protease assessed as induction of rapid equilibrium for enzyme-inhibitor complex formation up to 1.5 uM using NMA-IEALFQGPPK(DNP)FR as substrate by fluorescence method

Question: With `COC(=O)/C(C#N)=C/[C@H](C[C@@H]1CCCNC1=O)NC(=O)[C@H](Cc1ccc(F)cc1)NC(=O)c1cc(C)on1` as the compound, how does the Activity (Enterovirus A71 [1]) read?
Answer: Its Activity is “Active”.

Question: What about the inhibition [2] of the same compound?
Answer: Its inhibition is “inactive”.

Question: And the Ki [3]?
Answer: The Ki was 9.4 nM.

Question: What about the inhibition [4] of the same compound?
Answer: The inhibition was under 50%.

Question: And the Activity (Enterovirus A71 [5])?
Answer: Its Activity is “Active”.

Question: What about the Activity (Enterovirus A71 [6]) of the same compound?
Answer: The Activity was 65 to 85%.

Question: And the Activity (Enterovirus A71 [7])?
Answer: The Activity was “inactive”.

Question: What about the inhibition (Enterovirus A71 [8]) of the same compound?
Answer: Its inhibition is “Active”.

Question: What about the Activity (Enterovirus A71 [9]) of the same compound?
Answer: Its Activity is “Active”.

Question: What about the Activity (Enterovirus A71 [10]) of the same compound?
Answer: Its Activity is 50%.

Question: What about the inhibition [11] of the same compound?
Answer: Its inhibition is under 50%.

Question: What about the inhibition (Enterovirus A71 [12]) of the same compound?
Answer: Its inhibition is “Active”.

Question: What about the inhibition (Enterovirus A71 [13]) of the same compound?
Answer: The inhibition was “inactive”.

Question: What about the EC50 (Enterovirus A71 [14]) of the same compound?
Answer: The EC50 was 53 nM.

Question: With `Cc1cc(C(=O)N[C@@H](Cc2ccc(F)cc2)C(=O)N[C@H](/C=C/C#N)C[C@@H]2CCCNC2=O)no1` as the compound, how does the Ratio (Enterovirus A71 [15]) read?
Answer: The Ratio was over 100.

Question: And the Ratio (Enterovirus A71 [16])?
Answer: Its Ratio is over 100.

Question: What about the EC50 (Enterovirus A71 [14]) of the same compound?
Answer: The EC50 was 37000 nM.

Question: And the inhibition (Enterovirus A71 [17])?
Answer: Its inhibition is “Active”.

Question: What does the source list for `CCOC(=O)/C=C/[C@H](C[C@@H]1CCNC1=O)NC(=O)[C@@H](CC(=O)[C@@H](NC(=O)c1cc(C)on1)C(C)C)Cc1ccc(F)cc1` [RUPINTRIVIR]?
Answer: EC50 (Enterovirus A71 [18]): 41 nM; IC50 [19]: 1600 nM

Question: For `Cc1cc(C(=O)N[C@@H](Cc2ccc(F)cc2)C(=O)N[C@H](/C=C(\C#N)C(=O)N(C)C(=O)OC(C)(C)C)C[C@@H]2CCCNC2=O)no1`, which Activity (Enterovirus A71 [1]) is on record?
Answer: The Activity was “Active”.

Question: What about the inhibition [2] of the same compound?
Answer: The inhibition was “inactive”.

Question: What about the Ki [3] of the same compound?
Answer: Its Ki is 9.3 nM.

Question: What about the Ratio (Enterovirus A71 [20]) of the same compound?
Answer: Its Ratio is 1.5.

Question: What about the inhibition [4] of the same compound?
Answer: Its inhibition is under 50%.

Question: What about the Activity (Enterovirus A71 [5]) of the same compound?
Answer: The Activity was “Active”.

Question: What about the Activity (Enterovirus A71 [6]) of the same compound?
Answer: The Activity was “Active”.

Question: And the inhibition (Enterovirus A71 [8])?
Answer: Its inhibition is “Active”.

Question: What about the Activity (Enterovirus A71 [9]) of the same compound?
Answer: Its Activity is “Active”.

Question: What about the Activity (Enterovirus A71 [10]) of the same compound?
Answer: The Activity was 30%.

Question: And the inhibition [11]?
Answer: The inhibition was under 50%.

Question: And the inhibition (Enterovirus A71 [12])?
Answer: The inhibition was “Active”.

Question: What about the inhibition (Enterovirus A71 [13]) of the same compound?
Answer: Its inhibition is “inactive”.

Question: And the EC50 (Enterovirus A71 [14])?
Answer: Its EC50 is 51 nM.

Question: For `Cc1cc(C(=O)N[C@@H](Cc2ccc(F)cc2)C(=O)N[C@H](/C=C(\C#N)c2ccc(C(F)(F)F)cc2)C[C@@H]2CCCNC2=O)no1`, which Activity (RD [21]) is on record?
Answer: Its Activity is 100%.

Question: And the Activity (RD [22])?
Answer: Its Activity is “Toxic”.

Question: And the EC50 (Enterovirus A71 [14])?
Answer: Its EC50 is 1400 nM.

Question: What does the source list for `CCN(C(=O)OC(C)(C)C)C(=O)/C(C#N)=C/[C@H](C[C@@H]1CCCNC1=O)NC(=O)[C@H](Cc1ccc(F)cc1)NC(=O)c1cc(C)on1`?
Answer: Ki [3]: 24 nM; inhibition (Enterovirus A71 [23]): Active; EC50 (Enterovirus A71 [14]): 67 nM

Question: For `Cc1cc(C(=O)N[C@@H](Cc2ccc(F)cc2)C(=O)N[C@H](/C=C(\C#N)C(=O)OC(C)(C)C)C[C@@H]2CCCNC2=O)no1`, which Ki [3] is on record?
Answer: The Ki was 6.7 nM.

Question: What about the inhibition (Enterovirus A71 [24]) of the same compound?
Answer: The inhibition was “Active”.

Question: And the Activity (Enterovirus A71 [6])?
Answer: The Activity was 65 to 85%.

Question: And the Activity (Enterovirus A71 [7])?
Answer: The Activity was “inactive”.

Question: And the EC50 (Enterovirus A71 [14])?
Answer: The EC50 was 30 nM.
